Reference: paper PMC6253716 (Chemical Science, 2018)
Read-outs that look alike come from different tables or passages of the source.

What was measured:
[1] = test system: HCT116 KRAS mutant colorectal cells; assay: Cell proliferation assay; assay type: cell-based; settings: Homo sapiens, HCT-116, 96 h, read-out: Anti-proliferative IC50 HCT116
Outline: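 Cells were kept in DMEM + 10% FBS at 37 °C, 5% CO2. 5 × 10^3 cells were seeded one day before treatment. Compound was given in 0.1% (v/v) DMSO for 96 h, then viability was read with Alamar Blue. IC50 came from a sigmoidal dose–response fit.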

pRSK in HCT116 cells = assay: Quantification of pRSK by MSD, HCT116; assay type: cell-based; settings: for IC50: Homo sapiens, read-out: Pharmacodynamic IC50 (pRSK)
Outline: (§1)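 Lysis was 20 min at RT. Lysate was captured 3 h at RT on anti-pRSK-coated MSD plates, detected with sulfo-tag anti-RSK antibody for 1 h, and read electrochemiluminescently. IC50 came from a sigmoidal dose–response fit.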

pRSK in A375 cells = assay: Quantification of pRSK by MSD, A375; assay type: cell-based; settings: Homo sapiens, read-out: Pharmacodynamic IC50 (pRSK)
Outline: as §1

ERK1/2 [2] = assay: In-lysate ERK1/2 pull down in competition with SCH-TCO; assay type: binding; settings: cell lysates
ERK1/2 [3] = assay: In-lysate ERK1/2 pull down in competition with TCO-GDC-2; assay type: binding; settings: HCT116 lysates; for Target engagement EC50 with TCO-GDC-2 probe (in words): apparently exaggerated
ERK1/2 [4] = assay: CETSA melting curves; assay type: cell-based; settings: HCT116 cells and lysates; 10 μM inhibitor
Outline: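 HCT116 cells in McCoy's 5A at 3 × 10^6 cells per mL got DMSO or 10 μM inhibitor for 1 h at 37 °C. Lysate arm: TG lysis buffer lysate with 10 μM inhibitor for 15 min at RT. Samples were heated 3 min at 12 temperatures (37–70 °C) and lysed by 3 freeze–thaw cycles. Soluble fraction (20 000g, 20 min) was immunoblotted for total ERK1/2 and quantified by densitometry into melting curves.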

ERK2 [5] = target: T1, ERK2 (Homo sapiens, UniProt P28482); assay: In-cell ERK1/2 pull down in competition with SCH-TCO, ERK2; assay type: cell-based
ERK1 [6] = target: T2, ERK1 (Homo sapiens, UniProt P27361); assay: In-cell ERK1/2 pull down in competition with SCH-TCO, ERK1; assay type: cell-based
ERK1 [7] = target: T2, ERK1; assay: ITDR-CETSA in HCT116 cells, ERK1; assay type: cell-based
ERK2 [8] = target: T1, ERK2; assay: ITDR-CETSA in HCT116 cells, ERK2; assay type: cell-based
ERK2 [9] = target: T1, ERK2; assay: ERK2 bioassay; assay type: biochemical
ERK1/2 [10] = settings: published data for the untagged compound; cited from earlier work

T1 sequence (P28482 whole entry): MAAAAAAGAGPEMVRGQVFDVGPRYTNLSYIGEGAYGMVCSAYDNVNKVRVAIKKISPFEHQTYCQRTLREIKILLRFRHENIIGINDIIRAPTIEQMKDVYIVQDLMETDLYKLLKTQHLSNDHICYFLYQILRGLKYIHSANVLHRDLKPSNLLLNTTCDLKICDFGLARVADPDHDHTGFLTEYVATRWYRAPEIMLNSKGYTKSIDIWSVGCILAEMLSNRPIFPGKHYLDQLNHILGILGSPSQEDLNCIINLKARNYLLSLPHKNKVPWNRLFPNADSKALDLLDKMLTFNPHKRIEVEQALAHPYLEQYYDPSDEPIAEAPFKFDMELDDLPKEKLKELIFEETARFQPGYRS
T2 sequence (P27361 whole entry): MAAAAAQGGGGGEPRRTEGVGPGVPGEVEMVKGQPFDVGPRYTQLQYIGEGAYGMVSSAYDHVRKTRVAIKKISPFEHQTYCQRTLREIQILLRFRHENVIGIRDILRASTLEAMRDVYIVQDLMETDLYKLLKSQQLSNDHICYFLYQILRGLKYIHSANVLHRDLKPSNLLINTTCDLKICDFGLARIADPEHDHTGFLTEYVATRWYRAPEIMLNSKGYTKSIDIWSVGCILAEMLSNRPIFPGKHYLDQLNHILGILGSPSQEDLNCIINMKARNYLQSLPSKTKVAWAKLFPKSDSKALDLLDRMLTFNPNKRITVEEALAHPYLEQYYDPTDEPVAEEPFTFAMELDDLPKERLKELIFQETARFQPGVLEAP

| IC50 [1] [µM] | IC50 (pRSK in HCT116 cells; HCT-116, 2 h) [µM] | IC50 (pRSK in HCT116 cells; HCT-116, 7 h) [µM] | IC50 (pRSK in A375 cells; A-375, 2 h) [µM] | IC50 (pRSK in A375 cells; A-375, 7 h) [µM] | Difference between EC50 in A375 and HCT116 lysates (ERK1/2 [2]) | Difference between EC50 in competition with TCO-GDC-2 as compared with SCH-TCO (ERK1/2 [3]) [fold] | Target engagement EC50 with TCO-GDC-2 probe (in words) (ERK1/2 [3]) | EC50 (ERK2 [5]) [µM] | EC50 (ERK1 [6]) [µM] | IC50 (pRSK in A375 cells; A-375, 4 h) [µM] | EC50 (ERK1 [7]) [µM] | EC50 (ERK2 [8]) [µM] | Bioassay % @ 0.003 μM (ERK2 [9]; at 0.003 μM) | Difference between engagement of ERK1 and ERK2 (ERK2 [8]; ITDR-CETSA in HCT116 cells, higher affinity for ERK2) [fold] | Inhibition of ERK2 (in words) (ERK2 [9]) | IC50 (ERK2 [9]; read-out: Bioassay IC50, geometric means) [µM] | Compound | Effect on CETSA melting curves of ERK1/2 relative to DMSO control (ERK1/2 [4]) | Suppression of pRSK (pRSK in HCT116 cells; HCT116 cells) | t1/2 (off-rate, published data) (ERK1/2 [10]) [min] |
| --- | --- | --- | --- | --- | --- | --- | --- | --- | --- | --- | --- | --- | --- | --- | --- | --- | --- | --- | --- | --- |
| 1 | 0.14 | 0.11 | 0.17 | 0.13 | 2-3 fold | ~2 | low nanomolar range | – | – | – | – | – | – | – | – | – | Cn1nccc1Nc1nccc(-c2ccn([C@H](CO)c3ccc(Cl)c(F)c3)c(=O)c2)n1 [GDC-0994] | – | – | – |
| 0.48 | – | – | – | – | – | ~2 | low nanomolar range | 0.77 | 0.67 | 2.1 | 0.3 | 0.33 | 62% @ 0.003 μM (2) | – | – | – | Cn1nccc1Nc1nccc(-c2cc3c(s2)C(C)(C)N(CCN2CCOCC2)C3=O)n1 [LY3214996] | temperature shift in the melting curves | failed to show convincing suppression of pRSK | – |
| 0.05 | 0.009 | 0.006 | 0.02 | 0.02 | – | – | – | – | 0.016 | – | 0.063 | – | – | 4 | – | – | O=C(Nc1ccc2[nH]nc(-c3ccncc3)c2c1)[C@@H]1CCN(CC(=O)N2CCN(c3ccc(-c4ncccn4)cc3)CC2)C1 [SCH772984] | – | – | 25 to 80 |
| – | – | – | – | – | – | – | – | – | – | – | – | – | – | – | does not appreciably inhibit ERK2 | 8.1 | Biotin-PEG4-tetrazine [Biotin-PEG4-Tz] | – | – | – |
